Data reported in ChEMBL document CHEMBL4038301 (J Med Chem, 2017).
Values belong to the molecule of their own block, whether it stands above or below them.

Tests used:
Rattus norvegicus [1] = assay: Terminal half life in Sprague-Dawley rat at 1 mg/kg, iv up to 24 hrs post dose by LC/MS/MS analysis; format: ADME, organism-based; conditions: in vivo
How it was run: (§1)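 Male Sprague–Dawley rats (250–350 g, n=2), dual-cannulated (carotid artery and jugular vein). Dosed 1.0 mg/kg IV into the jugular vein in 10% ethanol, 50–70% PEG 400 and 20–40% saline.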

Rattus norvegicus [2] = assay: MRT in Sprague-Dawley rat at 1 mg/kg, iv up to 24 hrs post dose by LC/MS/MS analysis; format: ADME, organism-based; conditions: in vivo
Rattus norvegicus [3] = assay: Volume of distribution at steady state in Sprague-Dawley rat at 1 mg/kg, iv up to 24 hrs post dose by LC/MS/MS Analysis; format: ADME, organism-based; conditions: in vivo; how it was run: as §1
[4] = Total plasma concentration in Sprague-Dawley rat at 10 mg/kg, po after 1 hr post dose by LC/MS/MS analysis; format: ADME, organism-based
[5] = Total drug level in Sprague-Dawley rat brain at 10 mg/kg, po after 1 hr post dose by LC/MS/MS analysis; format: ADME, organism-based; conditions: read-out: Drug uptake
[6] = Ratio of drug level in Sprague-Dawley rat brain to plasma at 10 mg/kg, po after 1 hr post dose by LC/MS/MS analysis; format: ADME, organism-based
Plasma = assay: Unbound plasma concentration in Sprague-Dawley rat at 10 mg/kg, po after 1 hr post dose by LC/MS/MS analysis; format: ADME, organism-based; conditions: in vivo
Brain [7] = assay: Unbound drug level in Sprague-Dawley rat brain at 10 mg/kg, po after 1 hr post dose by LC/MS/MS analysis; format: ADME, organism-based; conditions: in vivo
[8] = Ratio of unbound drug level in Sprague-Dawley rat brain to plasma at 10 mg/kg, po after 1 hr post dose by LC/MS/MS analysis; format: ADME, organism-based
Rattus norvegicus [9] = assay: Tmax in Sprague-Dawley rat at 10 mg/kg administered via nasogastric gavage up to 24 hrs by LC/MS/MS analysis; format: ADME, organism-based; conditions: in vivo, po
Rattus norvegicus [10] = assay: Cmax in Sprague-Dawley rat at 10 mg/kg, administered via nasogastric gavage up to 24 hrs by LC/MS/MS analysis; format: ADME, organism-based; set-up: dose 10 mg/kg, route nasogastric; conditions: in vivo, po
Rattus norvegicus [11] = assay: AUC in Sprague-Dawley rat at 10 mg/kg, administered via nasogastric gavage up to 24 hrs by LC/MS/MS analysis; format: ADME, organism-based; set-up: time < 24 hr, dose 10 mg/kg, route nasogastric; conditions: in vivo, po
Rattus norvegicus [12] = assay: Oral bioavailability in Sprague-Dawley rat at 10 mg/kg, administered via nasogastric gavage up to 24 hrs by LC/MS/MS analysis; format: ADME, organism-based; conditions: in vivo
[13] = (§2) Terminal half life in cynomolgus monkey at 0.5 mg/kg, iv up to 24 hrs by LC/MS/MS analysis; format: ADME, organism-based, Macaca fascicularis; conditions: in vivo, read-out: beta t1/2
Cynomolgus monkey [14] = assay: MRT in cynomolgus monkey at 0.5 mg/kg, iv up to 24 hrs by LC/MS/MS analysis; format: ADME, organism-based, Macaca fascicularis; conditions: in vivo
[15] = Plasma clearance in cynomolgus monkey at 0.5 mg/kg, iv up to 24 hrs by LC/MS/MS analysis; format: ADME, organism-based, Macaca fascicularis
Cynomolgus monkey [16] = assay: Cmax in cynomolgus monkey at 5 mg/kg administered via nasogastric gavage up to 24 hrs by LC/MS/MS analysis; format: ADME, organism-based, Macaca fascicularis; set-up: dose 5 mg/kg, route nasogastric; conditions: in vivo, po
Cynomolgus monkey [17] = assay: AUC in cynomolgus monkey at 5 mg/kg administered via nasogastric gavage up to 24 hrs by LC/MS/MS analysis; format: ADME, organism-based, Macaca fascicularis; set-up: dose 5 mg/kg, time < 24 hr, route nasogastric; conditions: in vivo, po
Cynomolgus monkey [18] = assay: Oral bioavailability in cynomolgus monkey at 5 mg/kg administered via nasogastric gavage up to 24 hrs by LC/MS/MS analysis; format: ADME, organism-based, Macaca fascicularis; conditions: in vivo
Cynomolgus monkey [19] = assay: as §2; format: ADME, organism-based, Macaca fascicularis; conditions: in vivo, 24 h
[20] = Apparent permeability across apical to basolateral side in MDCK cells expressing human MDR1 at 2 uM after 30 mins by LC-MS/MS; format: ADME, cell-based, Canis lupus familiaris; conditions: dog, 0.5 h
[21] = Apparent permeability across basolateral to apical side in MDCK cells expressing human MDR1 at 2 uM after 30 mins by LC-MS/MS; format: ADME, cell-based, Canis lupus familiaris; conditions: dog, 0.5 h
[22] = Apparent permeability across apical to basolateral side in human Caco2 cells at 2 uM after 10 mins by LC-MS/MS; format: ADME, cell-based; conditions: caco-2, 10 min
[23] = Intrinsic clearance in human cryopreserved hepatocytes assessed per million cells at 5 uM measured after 15 to 120 mins by LC/MS/MS analysis; format: ADME, cell-based, Hepatocyte
How it was run: (§3)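 Pooled human cryopreserved hepatocytes (19 donors, mixed gender), thawed and resuspended in KHB. Compound 5 µM final, shaken at 37 °C. Aliquots quenched in acetonitrile with carbamazepine at 0, 15, 30, 60 and 120 min. Percent parent remaining measured by LC/MS/MS. Midazolam served as positive control.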

[24] = Half life in human cryopreserved hepatocytes at 5 uM measured by LC/MS/MS analysis; format: ADME, cell-based, Hepatocyte; how it was run: as §3
[25] = Drug level in Harlan CD1 mouse brain at 3 mg/kg, ip at 15 mins; format: ADME, organism-based; conditions: read-out: Drug uptake
[26] = Drug metabolism in cynomolgus monkey hepatic S9 fraction assessed as AO-mediated metabolite formation by LC/MS analysis; format: ADME, Macaca fascicularis, Liver
Brain [27] = assay: Unbound concentration in Harlan CD1 mouse brain at 3 mg/kg, ip at 15 mins by equilibrium dialysis method; format: ADME, organism-based; conditions: in vivo
[28] = Plasma clearance in cynomolgus monkey at 0.2 mg/kg, iv up to 24 hrs by LC/MS/MS analysis; format: ADME, organism-based, Macaca fascicularis

Structure (SMILES): Cc1cc(Oc2cnc(C)nc2)cc(C(=O)Nc2ccc(F)cn2)n1
beta t1/2 (Rattus norvegicus [1]): 229 min
MRT (Rattus norvegicus [2]): 191 min
Vdss (Rattus norvegicus [3]): 1.2 L/kg
concentration at 1 h [4]: 4.82 µM
concentration at 1 h [5]: 3220 nM
BPR [6]: 0.67
Cp(f) (Plasma): 390 nM
Drug uptake(free) (Brain [7]): 142 nM
K(p,uu,brain) [8]: 0.36

Structure (SMILES): CCc1cccc(NC(=O)c2cc(Oc3cncnc3)cc(C)n2)n1
beta t1/2 (Rattus norvegicus [1]): 404 min
MRT (Rattus norvegicus [2]): 80 min
Vdss (Rattus norvegicus [3]): 6.6 L/kg

Structure (SMILES): Cc1cc(Oc2cncnc2)cc(C(=O)Nc2ccc(F)cn2)n1
beta t1/2 (Rattus norvegicus [1]): 390 min
MRT (Rattus norvegicus [2]): 93 min
Vdss (Rattus norvegicus [3]): 1.8 L/kg
concentration at 1 h [4]: 3 µM
concentration at 1 h [5]: 2580 nM
Cp(f) (Plasma): 318 nM
Drug uptake(free) (Brain [7]): 201 nM
Tmax (Rattus norvegicus [9]): 30 min
Cmax (Rattus norvegicus [10]): 4.34 µM
AUC (Rattus norvegicus [11]): 14.6 µM·h
F (Rattus norvegicus [12]): 53%
beta t1/2 (Cynomolgus monkey [19]): 302 min
MRT (Cynomolgus monkey [14]): 163 min
clearance [15]: 15.5 mL/min/kg
Cmax (Cynomolgus monkey [16]): 1720 nM
AUC (Cynomolgus monkey [17]): 7.32 µM·h
F (Cynomolgus monkey [18]): 44%
Papp [20]: 6.2 ×10⁻⁶ cm/s
Papp [21]: 7.2 ×10⁻⁶ cm/s
Papp [22]: 6.5 ×10⁻⁶ cm/s
CLH [23]: 1.43 µL/min
t1/2 [24]: 322 min
concentration at […] [25]: 1480 nM
Drug metabolism [26]: Metabolite_Detected
Drug uptake(free) (Brain [27]): 115 nM

Structure (SMILES): Cc1csc(NC(=O)c2cc(F)cc(Oc3cncnc3)c2)n1
F (Rattus norvegicus [12]): < 5%
clearance [28]: 24 mL/min/kg

Structure (SMILES): Cc1cccc(NC(=O)c2cc(Oc3cncnc3)cc(C)n2)n1
beta t1/2 (Rattus norvegicus [1]): 105 min
MRT (Rattus norvegicus [2]): 39 min
Vdss (Rattus norvegicus [3]): 1.6 L/kg

The remaining lines, values ahead:

beta t1/2 (Rattus norvegicus [1]): 281 min
MRT (Rattus norvegicus [2]): 208 min
Vdss (Rattus norvegicus [3]): 1.9 L/kg
Cp(f) (Plasma): 38.6 nM
Drug uptake(free) (Brain [7]): 31.6 nM
K(p,uu,brain) [8]: 0.82
Tmax (Rattus norvegicus [9]): 90 min
Cmax (Rattus norvegicus [10]): 3.33 µM
AUC (Rattus norvegicus [11]): 38 µM·h
F (Rattus norvegicus [12]): 71%
half-life [13]: 563 min
MRT (Cynomolgus monkey [14]): 303 min
clearance [15]: 13.3 mL/min/kg
Cmax (Cynomolgus monkey [16]): 1360 nM
AUC (Cynomolgus monkey [17]): 6.43 µM·h
F (Cynomolgus monkey [18]): 35%
Structure (SMILES): Cc1cc(Oc2cncc(F)c2)cc(C(=O)Nc2ccc(F)cn2)n1

beta t1/2 (Rattus norvegicus [1]): 268 min
MRT (Rattus norvegicus [2]): 120 min
Vdss (Rattus norvegicus [3]): 4.5 L/kg
Structure (SMILES): Cc1cccc(NC(=O)c2cc(Oc3cncc(F)c3)cc(C)n2)n1

beta t1/2 (Rattus norvegicus [1]): 82 min
MRT (Rattus norvegicus [2]): 157 min
Vdss (Rattus norvegicus [3]): 11 L/kg
Structure (SMILES): Cc1cc(Oc2cncc(F)c2)cc(C(=O)Nc2cccc(F)n2)n1
